Laboratory results taken from ChEMBL document CHEMBL1152785, “Synthesis and biological evaluation of a series of novel inhibitor of Nek2/Hec1 analogues” (J Med Chem, 2009).
Active and inactive are the calls of the source. No cut-off for these calls is given here.

Test system: MDA-MB-231
Assay: Cytotoxicity against human MDA-MB-231 cells after 4 days XTT assay
Type: functional, cell-based
Details: MDA-MB-231, 96 h
Outline: (§1)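 XTT assay with four-day drug treatment. Cells were plated one day before dosing and drug was added on day 2. XTT was read on day 5 after drug addition by absorbance at 595 nm. Absorbance was converted to percent survival against mock-treated cells to give dose-dependent cytotoxicity. Triplicate sets. HeLa, MDA-MB231 and MDA-MB468 were maintained in DMEM with 10% FBS.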

Structure (SMILES) | IC50 [µM]
Cc1ccc(-c2csc(NC(=O)c3cnccn3)n2)c(C)c1 | > 25
Cc1cc(C)c(-c2csc(N(CC(=O)O)C(=O)c3ccccc3)n2)c(C)c1 | > 40
Cc1ccc(-c2csc(NC(=O)c3cncn3C)n2)c(C)c1 | > 25
Cc1cc(C)c(-c2csc(NC(=O)c3nccs3)n2)c(C)c1 | 4.7
COc1cc(C)cc(C)c1-c1csc(NC(=O)c2ccccc2)n1 | 7.2
Cc1cc(C)c(-c2csc(N(C)C(=O)c3ccccc3)n2)c(C)c1 | 11.6
Cc1ccc(-c2coc(NC(=O)c3ccccc3)n2)c(C)c1 | 14.4
Cc1cc(C)c(-c2csc(NC(=O)c3cccnc3)n2)c(C)c1 | 3.2
Cc1ccc(-c2csc(NC(=S)c3ccccc3)n2)c(C)c1 | 21.1
COc1ccc(C(=O)Nc2nc(-c3c(C)cc(C)cc3C)cs2)c(OC)c1 | 9.7
Cc1ccc(-c2csc(NC(=O)c3ccncc3)n2)c(C)c1 | 1.1
CCOC(=O)CN(C(=O)c1ccccc1)c1nc(-c2c(C)cc(C)cc2C)cs1 | 15.8
Cc1cc(C)c(-c2csc(NC(=O)c3ccc(O)cc3O)n2)c(C)c1 | 22.5
Cc1cc(C)c(-c2csc(NC(=O)c3ccccn3)n2)c(C)c1 | 4.1
COc1ccc(C(=O)Nc2nc(-c3ccc(C)cc3C)cs2)c(OC)c1 | 23.4
Cc1ccc(-c2csc(NC(=O)c3ccccn3)n2)c(C)c1 | 7.5
Cc1cc(C)c(-c2csc(NC(=O)c3ccccc3)n2)c(O)c1 | 11.8

Test system: K562
Assay: Cytotoxicity against human K562 cells after 4 days by XTT assay
Type: functional, cell-based
Details: K562, 96 h

Structure (SMILES) | IC50 [µM]
Cc1ccc(-c2csc(NC(=O)c3cnccn3)n2)c(C)c1 | > 25
Cc1cc(C)c(-c2csc(N(CC(=O)O)C(=O)c3ccccc3)n2)c(C)c1 | > 40
Cc1ccc(-c2csc(NC(=O)c3cncn3C)n2)c(C)c1 | > 25
Cc1cc(C)c(-c2csc(NC(=O)c3nccs3)n2)c(C)c1 | 14.5
COc1cc(C)cc(C)c1-c1csc(NC(=O)c2ccccc2)n1 | 7.3
Cc1cc(C)c(-c2csc(N(C)C(=O)c3ccccc3)n2)c(C)c1 | 9.2
Cc1ccc(-c2coc(NC(=O)c3ccccc3)n2)c(C)c1 | 19.2
Cc1cc(C)c(-c2csc(NC(=O)c3cccnc3)n2)c(C)c1 | 3.9
Cc1ccc(-c2csc(NC(=S)c3ccccc3)n2)c(C)c1 | 22.9
COc1ccc(C(=O)Nc2nc(-c3c(C)cc(C)cc3C)cs2)c(OC)c1 | 9.5
Cc1ccc(-c2csc(NC(=O)c3ccncc3)n2)c(C)c1 | 1.2
CCOC(=O)CN(C(=O)c1ccccc1)c1nc(-c2c(C)cc(C)cc2C)cs1 | 20.2
Cc1cc(C)c(-c2csc(NC(=O)c3ccc(O)cc3O)n2)c(C)c1 | > 40
Cc1cc(C)c(-c2csc(NC(=O)c3ccccn3)n2)c(C)c1 | 4.9
COc1ccc(C(=O)Nc2nc(-c3ccc(C)cc3C)cs2)c(OC)c1 | > 40
Cc1ccc(-c2csc(NC(=O)c3ccccn3)n2)c(C)c1 | 13.3
Cc1cc(C)c(-c2csc(NC(=O)c3ccccc3)n2)c(O)c1 | 11.9

Target: T1, Serine/threonine-protein kinase Nek2 (Homo sapiens) (UniProt P51955)
T1 sequence (whole entry): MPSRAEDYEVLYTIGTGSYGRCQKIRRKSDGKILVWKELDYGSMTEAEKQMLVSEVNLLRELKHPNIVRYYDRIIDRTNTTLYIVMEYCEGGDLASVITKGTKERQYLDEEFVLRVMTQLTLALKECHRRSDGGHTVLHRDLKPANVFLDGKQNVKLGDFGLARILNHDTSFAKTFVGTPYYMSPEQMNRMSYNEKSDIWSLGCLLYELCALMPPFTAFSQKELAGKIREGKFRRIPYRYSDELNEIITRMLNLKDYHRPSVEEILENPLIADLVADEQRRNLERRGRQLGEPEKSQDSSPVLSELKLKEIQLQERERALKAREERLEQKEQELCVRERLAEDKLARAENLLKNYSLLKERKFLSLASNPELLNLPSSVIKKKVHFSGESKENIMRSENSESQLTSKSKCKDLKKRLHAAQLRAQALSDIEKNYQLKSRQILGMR
Assay: Binding affinity to NeK2 in human HeLa cell extract by affinity pulldown assay
Type: cell-free
Details: not given
Outline: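 Compounds were conjugated to affi-gel matrix. HeLa cell extract was incubated with control or compound-conjugated matrices and the precipitates were washed thoroughly. Bound proteins were resolved by SDS-PAGE and Western blotted for Hec1 and Nek2. Whole cell extract served as input, in duplicates.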

Activity | Structure (SMILES)
inactive | Cc1ccc(-c2csc(NC(=O)c3ccncc3)n2)c(C)c1

Test system: HeLa
Assay: Cytotoxicity against human HeLa cells after 4 days by XTT assay
Type: functional, cell-based
Details: 96 h
Outline: as §1

Structure (SMILES) | IC50 [µM]
Cc1ccc(-c2csc(NC(=O)c3cnccn3)n2)c(C)c1 | > 25
Cc1cc(C)c(-c2csc(N(CC(=O)O)C(=O)c3ccccc3)n2)c(C)c1 | > 40
Cc1ccc(-c2csc(NC(=O)c3cncn3C)n2)c(C)c1 | > 25
Cc1cc(C)c(-c2csc(NC(=O)c3nccs3)n2)c(C)c1 | 11.2
COc1cc(C)cc(C)c1-c1csc(NC(=O)c2ccccc2)n1 | 10.6
Cc1cc(C)c(-c2csc(N(C)C(=O)c3ccccc3)n2)c(C)c1 | 14.1
Cc1ccc(-c2coc(NC(=O)c3ccccc3)n2)c(C)c1 | 18.6
Cc1cc(C)c(-c2csc(NC(=O)c3cccnc3)n2)c(C)c1 | 3.6
Cc1ccc(-c2csc(NC(=S)c3ccccc3)n2)c(C)c1 | 18.6
COc1ccc(C(=O)Nc2nc(-c3c(C)cc(C)cc3C)cs2)c(OC)c1 | 13.6
Cc1ccc(-c2csc(NC(=O)c3ccncc3)n2)c(C)c1 | 1.6
CCOC(=O)CN(C(=O)c1ccccc1)c1nc(-c2c(C)cc(C)cc2C)cs1 | 22.2
Cc1cc(C)c(-c2csc(NC(=O)c3ccc(O)cc3O)n2)c(C)c1 | > 40
Cc1cc(C)c(-c2csc(NC(=O)c3ccccn3)n2)c(C)c1 | 5.2
COc1ccc(C(=O)Nc2nc(-c3ccc(C)cc3C)cs2)c(OC)c1 | > 40
Cc1ccc(-c2csc(NC(=O)c3ccccn3)n2)c(C)c1 | 14.5
Cc1cc(C)c(-c2csc(NC(=O)c3ccccc3)n2)c(O)c1 | 13.1

Test system: MDA-MB-468
Assay: Cytotoxicity against human MDA-MB-468 cells after 4 days by XTT assay
Type: functional, cell-based
Details: MDA-MB-468, 96 h
Outline: as §1

Structure (SMILES) | IC50 [µM]
Cc1ccc(-c2csc(NC(=O)c3cnccn3)n2)c(C)c1 | > 25
Cc1cc(C)c(-c2csc(N(CC(=O)O)C(=O)c3ccccc3)n2)c(C)c1 | > 40
Cc1ccc(-c2csc(NC(=O)c3cncn3C)n2)c(C)c1 | > 25
Cc1cc(C)c(-c2csc(NC(=O)c3nccs3)n2)c(C)c1 | 11.8
COc1cc(C)cc(C)c1-c1csc(NC(=O)c2ccccc2)n1 | 10.7
Cc1cc(C)c(-c2csc(N(C)C(=O)c3ccccc3)n2)c(C)c1 | 10.8
Cc1ccc(-c2coc(NC(=O)c3ccccc3)n2)c(C)c1 | 16
Cc1cc(C)c(-c2csc(NC(=O)c3cccnc3)n2)c(C)c1 | 3
Cc1ccc(-c2csc(NC(=S)c3ccccc3)n2)c(C)c1 | 19.6
COc1ccc(C(=O)Nc2nc(-c3c(C)cc(C)cc3C)cs2)c(OC)c1 | 11.2
Cc1ccc(-c2csc(NC(=O)c3ccncc3)n2)c(C)c1 | 3.4
CCOC(=O)CN(C(=O)c1ccccc1)c1nc(-c2c(C)cc(C)cc2C)cs1 | 20.2
Cc1cc(C)c(-c2csc(NC(=O)c3ccc(O)cc3O)n2)c(C)c1 | 21.3
Cc1cc(C)c(-c2csc(NC(=O)c3ccccn3)n2)c(C)c1 | 2.3
COc1ccc(C(=O)Nc2nc(-c3ccc(C)cc3C)cs2)c(OC)c1 | > 40
Cc1ccc(-c2csc(NC(=O)c3ccccn3)n2)c(C)c1 | 6.2
Cc1cc(C)c(-c2csc(NC(=O)c3ccccc3)n2)c(O)c1 | > 40
